Assay [1] can be described thus: OD615 S. cerevisiae growth inhibition, permissive medium, pilot counter-assay, permissive growth control for S. cerevisiae lifespan shortening project (AID 705). The settings on record: OD615, 24 h, at 10 µM, stronger effect = higher value. Put shortly: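 System – S. cerevisiae with engineered DeaD lifespan system · Buffer or medium – SC raffinose/galactose permissive medium · Schedule – cells pre-grown 4 h, then 24 h compound exposure, 30 °C humidified · Technique – culture turbidity as optical density at 615 nm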

Assay [2] can be described thus: Restrictive medium S. cerevisiae growth inhibition, OD615, pilot screen of yeast lifespan reduction project, restrictive growth control (AID 706;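 active = growth inhibition above a set limit, 3 SD over mean compound inhibition, in both replicates, cut at about 43% in these data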;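 also: modified DeaD lifespan yeast strain shifted to restrictive glucose medium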). The settings on record: OD615, 48 h, at 10 µM, stronger effect = higher value. Put shortly: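 Material: engineered S. cerevisiae DeaD strain / Medium: glucose-based CSMM-D restrictive medium / Compound: single dose of 10 µM compound final, 0.25% DMSO / Timing: 4 h pre-incubation, 48 h exposure at 30 °C / Technique: OD615 absorbance reading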

The nature of assay [3]: viability gain of MRP-1-high H69AR cells under doxorubicin, pilot screen, MRP-1 activator project, CellTiter-Glo, duplicate (AID 807;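 active = viability increase at or above a cutoff of the median across tested compounds plus 3 SD, cut at about 8.5% in these data, passing the limit was not always enough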;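 also: compound pretreatment 18-22 h then 72 h combined with doxorubicin; 0% = doxorubicin alone and 100% = vehicle without doxorubicin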). The settings on record: H69AR viability with doxorubicin, CellTiter-Glo luminescence; at 10 µM; stronger effect = higher value.
The nature of assay [4]: growth suppression of beta-catenin knockout HCT116, pilot screen, human colon tumor cells (AID 823;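 active = cell viability at or below a set limit in both duplicate runs, the limit being the all-compound median minus 4 SD, cut at about 23% in these data, passing the limit was not always enough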;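 also: 0% = wells killed by 20 µM Hyamine and 100% = untreated DMSO cell wells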). The settings on record: CellTiter-Glo, 60 h, at 10 µM, stronger effect = lower value. (ATP-based viability assays read luminescence as a measure of living cells.)
Assay [5] can be described thus: growth suppression of PTEN-deleted HCT116, pilot screen, cell-based, HCT116 clonal line, CellTiter-Glo (AID 824;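 active = viability at or below 27.92% in each of two runs, the all-compound median minus 4 SD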;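 also: 0% = 20 µM Hyamine control and 100% = vehicle cell control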). The settings on record: 60 h, at 10 µM, stronger effect = lower value.
Assay [6] is described as follows: inhibitors of the yeast RAM network, pilot screen, dse1pr::URA3 reporter, 5-FOA selection (AID 869;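 active = inhibition over a set limit, the all-compound mean plus 3 SD, in both replicate runs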;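 also: 0% = DMSO wells with no growth and 100% = 10 µM 1-NA-PP1 with full growth; RAM network block rescues cells from 5-FOA so hits raise OD615 growth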). The settings on record: S. cerevisiae dse1pr::URA3 5-FOA growth, OD615, 2 d, at 10 µM, stronger effect = higher value.
The nature of assay [7]: RAM signaling pathway blockade in yeast – S. cerevisiae, Pdr1DBD-CYC8 efflux-inhibited sensitized strain, primary screen (AID 1298;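 active = RAM network inhibition above 8.4% in each of two replicates, 3 SD over the compound average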;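 also: 0% = DMSO untreated cells without growth and 100% = 10 µM 1-NA-PP1 full growth; higher means more yeast growth rescued from 5-FOA killing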). The note with it: S. cerevisiae cbk1-as DSE1-URA3 strain, 5-FOA growth OD615, 2 d; at 50 µM; stronger effect = higher value.
Assay [8] is described as follows: Recombinant Mtb pantothenate synthetase (PanC) inhibitors, coupled enzyme, confirmatory (AID 375; call rule not given here). The settings on record: coupled enzyme assay.
Assay [9] concerns the target Pantothenate synthetase (Mycobacterium tuberculosis (strain ATCC 25618 / H37Rv)) (UniProt P9WIL5). Described as above. The note with it: coupled enzyme assay; at 10 µM, stronger effect = higher value.

The values that follow come from PubChem BioAssay.

For orientation: viability means a read-out of living cells in per cent, often relative to untreated cells. As a reminder, the inhibition is the change of the read-out against control, counted positive when it falls. What is called IC50 is the point on the concentration scale where inhibition reaches its midpoint.

Molecules are shown by their SMILES. Inconclusive results are not listed. Calls of active or inactive are those of the source.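 The calls were made as follows, unless noted: active = growth inhibition above 25% in both replicates, a cutoff set 3 SD above the mean; inconclusive = above 25% in only one replicate; inactive = the rest.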 Bounds are passed on as bounds.

Chain of Pantothenate synthetase (Mycobacterium tuberculosis (strain ATCC 25618 / H37Rv)) (P9WIL5 whole entry, looked up): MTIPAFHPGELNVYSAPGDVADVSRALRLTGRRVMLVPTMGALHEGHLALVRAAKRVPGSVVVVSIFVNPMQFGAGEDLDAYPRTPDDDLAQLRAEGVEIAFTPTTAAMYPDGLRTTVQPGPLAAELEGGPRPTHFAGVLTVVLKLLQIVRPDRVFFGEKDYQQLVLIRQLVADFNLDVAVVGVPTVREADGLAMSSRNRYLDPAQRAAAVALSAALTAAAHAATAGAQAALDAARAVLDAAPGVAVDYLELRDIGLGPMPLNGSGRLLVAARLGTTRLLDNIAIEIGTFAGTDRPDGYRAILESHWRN

For `CN(C(=O)Oc1cccc2cccnc12)c1ccccc1`, the growth inhibition was -2.11% (inactive) in assay [1] and 3.21% (inactive) in assay [2]. The viability increase in assay [3] was -0.61% (inactive). The viability in assay [4] was 91% (inactive); in [5] it was 90.1% (inactive). Also, the inhibition in [6] is 0.415% (inactive). Further, in assay [7], the RAM network inhibition is 2.67% (inactive).

As to `CN1CC=C(c2c[nH]c3ccccc23)CC1`, the results for the growth inhibition in [1] and in assay [2] were 0.43% (inactive) and 10.4% (inactive), respectively. In [3], the viability increase is -3.51% (inactive). The viability in assay [4] was 92% (inactive); in assay [5], 92.5% (inactive). In addition, the inhibition in assay [6] is -0.185% (inactive). Besides, the RAM network inhibition in assay [7] was -1.66% (inactive).

Take `Cc1cc(OCC(=O)NC2CCS(=O)(=O)C2)c2c3c(c(=O)oc2c1)CCC3` (configuration not stated): the figures for the growth inhibition in assay [1] and in assay [2] were -13.3% (inactive) and -15.4% (inactive), respectively. Moreover, the viability increase in assay [3] is -5.3% (inactive). In assay [4], the viability is 87.2% (inactive). Also, the inhibition in assay [6] is 1.55% (inactive). Also, in assay [7], the RAM network inhibition is 2.75% (inactive).

For `CN1CCN(CCC(C#N)(c2ccccc2)c2ccccc2)CC1`, the growth inhibition in assay [1] was -19.9% (inactive); in [2] it was -7.5% (inactive). Moreover, in [3], the viability increase is -2.94% (inactive). The viability in [4] is 87% (inactive). Besides, the inhibition in assay [6] is 1.81% (inactive). Also, in [7], the RAM network inhibition is 0.63% (inactive).

For the molecule `CC1(C)CN=C(Nc2ccc(F)c(F)c2)S1`, the growth inhibition is -7.04% (inactive) in assay [1] and -4.74% (inactive) in [2]. In assay [3], the viability increase was 0.98% (inactive). Also, the viability was 111% (inactive) in assay [4] and 101% (inactive) in assay [5]. The inhibition in [6] was 0.8% (inactive). Further, in [7], the RAM network inhibition was 6.13% (inactive).

Turning to `Cc1nn(C2CCOC(C)(C)C2)c2c1C(c1ccc3c(c1)OCO3)SCC(=O)N2` (configuration not stated), the values for the growth inhibition in assay [1] and in assay [2] were 7.63% (inactive) and 14.5% (inactive), respectively. For the same molecule, the viability increase in assay [3] is -0.34% (inactive). Further, in assay [4], the viability was 97% (inactive). Also, the inhibition in assay [6] was 0.985% (inactive). Also, the RAM network inhibition in assay [7] was 1.2% (inactive).

Turning to `O=C1CCCC2=C1C(c1cccnc1)Nc1ccccc1N2` (configuration not stated), the growth inhibition in assay [1] is -12.3% (inactive); in assay [2], -2.74% (inactive). In assay [3], the viability increase is -1.06% (inactive). Besides, the viability in [4] was 90.8% (inactive); in assay [5], 99.2% (inactive). Further, in assay [6], the inhibition was 1.61% (inactive). Also, in [7], the RAM network inhibition is 4.54% (inactive).

For `COc1ccc(C2C(C(=O)N3CCC4(CC3)OCCO4)CC(=O)N2c2ccc(OC)cc2)cc1` (configuration not stated), the growth inhibition is -8.58% (inactive) in assay [1] and -2.57% (inactive) in assay [2]. Further, the viability increase in assay [3] is -3.2% (inactive). Besides, the viability in assay [5] was 103% (inactive). Also, the inhibition in assay [6] was 1% (inactive). The RAM network inhibition in assay [7] was 5.09% (inactive).

As for `CC(C)CC1C(C#N)=C(N)Oc2c1c(=O)oc1ccccc21` (configuration not stated), the values for the growth inhibition in assay [1] and in assay [2] were -12.7% (inactive) and -16.4% (inactive), respectively. Besides, the viability increase in [3] is -0.17% (inactive). Moreover, the viability is 102% (inactive) in assay [4] and 99.8% (inactive) in [5]. Moreover, in assay [6], the inhibition is 1.71% (inactive). The RAM network inhibition in assay [7] was 8.07% (inactive).

Turning to `COc1cc2c(cc1OC)-c1c(OC)c(OC)cc3c1C(C2)N(C)CC3` (configuration not stated), the growth inhibition is -13.1% (inactive) in assay [1] and 1.99% (inactive) in assay [2]. In addition, the viability increase in [3] is -3.02% (inactive). The viability was 73.6% (inactive) in assay [4] and 61.6% (inactive) in assay [5]. For the same molecule, in assay [6], the inhibition is -0.365% (inactive). The RAM network inhibition in [7] was 6.23% (inactive).

In the case of `CCCCCCn1c(=O)c(C(=O)Nc2ccncc2)c(O)c2ccccc21`, the growth inhibition in assay [1] was 93.5% (active); in assay [2], 97.4% (active). For the same molecule, the viability increase in assay [3] is -7.48% (inactive). Moreover, the inhibition in [6] is -0.885% [strain carries analog-sensitive mutant Cbk1 kinase] (inactive). In assay [7], the RAM network inhibition is -1.58% (inactive).

Regarding `CC(C)(C)C1CCc2onc(C(=O)Nc3cnn(Cc4ccc(F)cc4)c3)c2C1` (configuration not stated), the half-maximal inhibitory concentration (IC50) in [8] (measured here: coupling enzymes IC50 repeat trials) and in [8] (measured here: coupling enzymes counter-screen IC50) was over 100 µM in each case.

Take `OC12Oc3ccccc3C=C1N1CCC2CC1` (configuration not stated): the figures for the growth inhibition in assay [1] and in assay [2] were 1.47% (inactive) and -1.35% (inactive), respectively. Besides, in assay [3], the viability increase was 0.26% (inactive). Further, the viability was 99.1% (inactive) in [4] and 96.8% (inactive) in [5]. Further, the inhibition in assay [6] is 1.48% (inactive). Also, in assay [7], the RAM network inhibition is 0.26% (inactive).

Consider `COCCOC(=O)C1=C(N)OC(C)=C(C(=O)OC)C12C(=O)Nc1ccccc12` (configuration not stated), for which the values for the growth inhibition in assay [1] and in assay [2] were -5.22% (inactive) and -5.97% (inactive), respectively. In assay [3], the viability increase is -4.28% (inactive). In addition, in [5], the viability was 93% (inactive). Further, the inhibition in assay [6] was 2.54% (inactive). Moreover, in assay [7], the RAM network inhibition was 3.95% (inactive).

In the case of `COc1ccc2c(c1)CCc1c(C(=O)Nc3cc(C)n(Cc4ccc(Cl)cc4)n3)noc1-2`, the IC50 in assay [8] (measured here: coupling enzymes IC50 repeat trials unless noted) is over 100 µM. In addition, in [9], the outcome was inactive.

In the case of `c1ccc2sc(C3CCCNC3)nc2c1` (configuration not stated), the figures for the growth inhibition in assay [1] and in assay [2] were -10.6% (inactive) and -19.7% (inactive), respectively. The viability increase in [3] is -1.16% (inactive). The viability in assay [4] was 97.6% (inactive); in [5], 97.4% (inactive). Also, the inhibition in assay [6] is 2.33% (inactive). In assay [7], the RAM network inhibition was 0.56% (inactive).

In the case of `CN1CCN(c2ccc(NC(=O)C(C)(C)C)cc2)CC1`, the growth inhibition is -17.9% (inactive) in assay [1] and 6% (inactive) in assay [2]. Moreover, the viability increase in [3] was -1.56% (inactive). Besides, the viability in [4] was 94.8% (inactive). In addition, the inhibition in [6] was 1.54% (inactive). For the same molecule, in [7], the RAM network inhibition was 5.29% (inactive).

For the molecule `O=C(Cc1ccccc1)Oc1cccc(N2C(=O)CCC2=O)c1`, the figures for the growth inhibition in [1] and in [2] were -15.7% (inactive) and -12.2% (inactive), respectively. For the same molecule, in assay [3], the viability increase is -0.69% (inactive). Besides, the figures for the viability in assay [4] and in assay [5] were 101% (inactive) and 94.8% (inactive), respectively. The inhibition in assay [6] is 1.23% (inactive). Moreover, the RAM network inhibition in assay [7] was 3.42% (inactive).

Consider `CCOc1ccccc1C1SCC(=O)Nc2c1c(=O)[nH]n2C(CC)CC` (configuration not stated), for which the growth inhibition in assay [1] is -3.42% (inactive); in assay [2], -8.7% (inactive). The viability increase in assay [3] was -0.06% (inactive). The viability in [4] is 93.5% (inactive); in [5], 93.3% (inactive). The inhibition in assay [6] is 1.07% (inactive). Moreover, in assay [7], the RAM network inhibition was 0.37% (inactive).

For the molecule `Cc1cc(C)n2c(Br)c(CN3CC4CC(C3)c3cccc(=O)n3C4)nc2n1` (configuration not stated), the growth inhibition was -3.02% (inactive) in assay [1] and -5.3% (inactive) in assay [2]. For the same molecule, the viability increase in [3] is -2.43% (inactive). Moreover, the viability in assay [4] is 90.9% (inactive); in assay [5] it was 105% (inactive). The inhibition in assay [6] is 1.09% (inactive). For the same molecule, the RAM network inhibition in [7] is -0.1% (inactive).
